ChEMBL document CHEMBL5126614 (ACS Med Chem Lett, 2022)

Assays:
[1] = system: Rhesus monkey; assay: Anti-obesity activity in type 2 diabetes rhesus monkey model assessed as reduction in cumulative food intake at 30 ug/kg, sc qd for 3 weeks and measured daily for 21 days relative to baseline; assay type: functional, Macaca mulatta; set-up: scale not given: the % may be the effect or the level left; details: dose 30 µg/kg
[2] = system: Rhesus monkey; assay: Anti-obesity activity in type 2 diabetes rhesus monkey model assessed as reduction in body weight at 30 ug/kg, sc qd for 1 week and measured during 1 week relative to control; assay type: functional, Macaca mulatta; set-up: scale not given: the % may be the effect or the level left; details: dose 30 µg/kg, time 1 weeks
[3] = system: Rhesus monkey; assay: Anti-obesity activity in type 2 diabetes rhesus monkey model assessed as weight loss at 30 ug/kg, sc qd for 3 weeks relative to control; assay type: functional, Macaca mulatta; details: dose 30 µg/kg
[4] = system: Rhesus monkey; assay: Anti-obesity activity in type 2 diabetes rhesus monkey model assessed as reduction in body weight at 30 ug/kg, sc qd for 3 weeks and measured during third week of dosing relative to control; assay type: functional, Macaca mulatta; set-up: scale not given: the % may be the effect or the level left; details: dose 30 µg/kg
[5] = system: Rhesus monkey; assay: Antidiabetic activity in type 2 diabetes rhesus monkey model assessed as corrected fasting glucose level at 30 ug/kg, sc qd for 3 weeks and measured on day 22 by intravenous glucose tolerance test; assay type: functional, Macaca mulatta; details: dose 30 µg/kg, time 22 day
In short: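 Type 2 diabetic rhesus monkeys received daily dosing for 3 weeks, alongside vehicle and a liraglutide benchmark at 30 μg/kg. Fasting plasma glucose was compared with baseline or vehicle, and fasting insulin with vehicle.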

[6] = system: Rhesus monkey; assay: Anti-obesity activity in type 2 diabetes rhesus monkey model assessed as reduction in body weight at 30 ug/kg, sc qd for 2 weeks and measured during second week of dosing relative to control; assay type: functional, Macaca mulatta; set-up: scale not given: the % may be the effect or the level left; details: dose 30 µg/kg
[7] = species on record: Homo sapiens; assay: Selectivity ratio of EC50 for human GCGR expressed in frozen cells to EC50 for human GLP1R expressed in frozen cells; assay type: cell-based
[8] = species on record: Macaca mulatta; assay: Selectivity ratio of EC50 for rhesus monkey GCGR to EC50 for rhesus monkey GLP1R
[9] = Agonist activity at rhesus monkey GCGR; set-up: species or system Macaca mulatta
[10] = biological target: Glucagon-like peptide 1 receptor (Homo sapiens, UniProt P43220); assay: Agonist activity at human GLP1R expressed in frozen cells assessed as increase in cAMP production measured after 1 hr by HitHunter luminescence assay; assay type: functional, cell-based
[11] = biological target: Glucagon receptor (Homo sapiens, UniProt P47871); assay: Agonist activity at human GCGR expressed in frozen cells assessed as increase in cAMP production measured after 1 hr by HitHunter luminescence assay; assay type: functional, cell-based
[12] = Agonist activity at rhesus monkey GLP1R; set-up: species or system Macaca mulatta

Sequence of Glucagon-like peptide 1 receptor (P43220 whole entry): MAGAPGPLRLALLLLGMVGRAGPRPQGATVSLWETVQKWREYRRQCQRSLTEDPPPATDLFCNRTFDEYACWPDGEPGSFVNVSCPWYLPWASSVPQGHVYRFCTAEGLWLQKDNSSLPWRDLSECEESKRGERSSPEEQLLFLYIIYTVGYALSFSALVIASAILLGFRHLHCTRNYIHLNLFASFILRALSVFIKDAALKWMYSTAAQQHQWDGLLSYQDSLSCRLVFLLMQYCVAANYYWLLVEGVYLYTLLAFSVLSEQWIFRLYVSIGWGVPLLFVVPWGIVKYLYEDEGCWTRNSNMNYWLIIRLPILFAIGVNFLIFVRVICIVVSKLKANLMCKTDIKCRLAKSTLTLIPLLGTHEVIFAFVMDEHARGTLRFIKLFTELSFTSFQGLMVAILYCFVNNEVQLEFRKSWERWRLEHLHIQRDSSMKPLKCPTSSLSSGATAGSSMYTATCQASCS
Sequence of Glucagon receptor (P47871 whole entry): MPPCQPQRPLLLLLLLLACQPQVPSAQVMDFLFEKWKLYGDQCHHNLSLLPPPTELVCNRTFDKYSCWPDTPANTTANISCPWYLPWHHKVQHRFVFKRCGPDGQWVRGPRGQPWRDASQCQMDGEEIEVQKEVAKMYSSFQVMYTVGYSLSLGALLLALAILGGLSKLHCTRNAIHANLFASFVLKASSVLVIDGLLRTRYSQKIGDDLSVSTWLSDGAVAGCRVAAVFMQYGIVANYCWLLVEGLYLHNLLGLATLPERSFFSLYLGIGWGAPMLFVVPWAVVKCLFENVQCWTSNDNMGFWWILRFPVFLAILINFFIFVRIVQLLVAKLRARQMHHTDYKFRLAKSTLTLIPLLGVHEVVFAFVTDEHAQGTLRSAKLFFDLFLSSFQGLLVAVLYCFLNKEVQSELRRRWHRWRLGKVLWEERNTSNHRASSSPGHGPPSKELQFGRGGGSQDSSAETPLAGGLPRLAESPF

| Ratio EC50 [8] | EC50 [9] | EC50 [10] | EC50 [11] | EC50 [12] | Compound | Activity [1] | Activity [2] | Activity [3] | Activity [4] | Activity [5] | Activity [6] | Ratio EC50 [7] |
| --- | --- | --- | --- | --- | --- | --- | --- | --- | --- | --- | --- | --- |
| – | – | – | – | – | CCCCCCCCCCCCCCCC(=O)N[C@@H](CCC(=O)NCCCC[C@H](NC(=O)[C@H](C)NC(=O)[C@H](C)NC(=O)[C@H](CCC(N)=O)NC(=O)CNC(=O)[C@H](CCC(=O)O)NC(=O)[C@H](CC(C)C)NC(=O)[C@H](Cc1ccc(O)cc1)NC(=O)[C@H](CO)NC(=O)[C@H](CO)NC(=O)[C@@H](NC(=O)[C@H](CC(=O)O)NC(=O)[C@H](CO)NC(=O)[C@@H](NC(=O)[C@H](Cc1ccccc1)NC(=O)[C@@H](NC(=O)CNC(=O)[C@H](CCC(=O)O)NC(=O)[C@H](C)NC(=O)[C@@H](N)Cc1cnc[nH]1)[C@@H](C)O)[C@@H](C)O)C(C)C)C(=O)N[C@@H](CCC(=O)O)C(=O)N[C@@H](Cc1ccccc1)C(=O)N[C@H](C(=O)N[C@@H](C)C(=O)N[C@@H](Cc1c[nH]c2ccccc12)C(=O)N[C@@H](CC(C)C)C(=O)N[C@H](C(=O)N[C@@H](CCCNC(=N)N)C(=O)NCC(=O)N[C@@H](CCCNC(=N)N)C(=O)NCC(=O)O)C(C)C)[C@@H](C)CC)C(=O)O [LIRAGLUTIDE] | 32% | 1.7% | 3.3% | 0.6% | 30 mg/dL | 1% | – |
| 0.5 | 8 pM | 13 pM | 17 pM | 15 pM | CCCCCCCCCCCCCCCC(=O)N[C@@H](CCC(=O)N[C@@H](CCC(=O)NCCCC[C@H](NC(=O)[C@H](CC(=O)O)NC(=O)[C@H](CO)NC(=O)[C@@H](NC(=O)[C@H](Cc1ccccc1)NC(=O)[C@@H](NC(=O)CNC(=O)[C@H](CCC(N)=O)NC(=O)[C@@H](CO)NC(=O)[C@@H](N)Cc1cnc[nH]1)[C@@H](C)O)[C@@H](C)O)C(=O)N[C@@H](CO)C(=O)N[C@@H](CCCCN)C(=O)N[C@@H](Cc1ccc(O)cc1)C(=O)N[C@@H](CC(C)C)C(=O)N[C@@H](CC(=O)O)C(=O)N[C@@H](CCC(=O)O)C(=O)N[C@@H](CCCNC(=N)N)C(=O)N[C@@H](C)C(=O)N[C@@H](C)C(=O)N[C@@H](CCC(N)=O)C(=O)N[C@@H](CC(=O)O)C(=O)N[C@@H](Cc1ccccc1)C(=O)N[C@H](C(=O)N[C@@H](CCC(N)=O)C(=O)N[C@@H](Cc1c[nH]c2ccccc12)C(=O)N[C@@H](CC(C)C)C(=O)N[C@@H](CC(C)C)C(=O)N[C@@H](CC(=O)O)C(=O)N[C@H](C(N)=O)[C@@H](C)O)C(C)C)C(=O)O)C(=O)O | – | – | – | – | – | – | 1.3 |
